Screening results deposited in PubChem BioAssay by The Scripps Research Institute Molecular Screening Center.
M1 PAM: human M1 muscarinic receptor positive allosteric modulators, primary screen, CHO-K1 cells, Fluo-8 calcium fluorescence, 1536-well; Muscarinic acetylcholine receptor M1 (Homo sapiens), P11229; CHO-K1 hM1, ACh EC20; 0% = ACh EC20, 100% = maximal ACh; activation, % at 3 µM; 360,000 tested, 0.088% active; in the data active means activation above about 19%, passing the limit was not always enough
M1 antag: human M1 muscarinic receptor antagonists, primary screen, CHO-K1 cells, Fluo-8 calcium fluorescence, 1536-well | Muscarinic acetylcholine receptor M1 (Homo sapiens), P11229 | CHO-K1 hM1, ACh EC80 antagonist | inhibition, % at 3 µM | 360,000 tested, 1.3% active;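 active means percent inhibition above its own plate's cutoff, namely the mean of that plate's compound wells plus 3 SD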;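 further: peak over basal fluorescence ratio during 140 s after agonist addition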
M5 PAM: human M5 muscarinic receptor positive allosteric modulators, primary screen, CHO-K1 cells, Fluo-8 calcium fluorescence | Muscarinic acetylcholine receptor M5 (Homo sapiens), P08912 | 360,000 tested, 0.3% active | CHO-K1 hM5, ACh EC20 PAM; 0% = ACh EC20, 100% = ACh EC100 | activation, % at 3 µM | AID 624038, 2012;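 active means activation above the run cutoff, the mean activation of all test compounds plus 3 SD, cut at about 18% in these data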
Target sequence (P08912 whole entry, looked up): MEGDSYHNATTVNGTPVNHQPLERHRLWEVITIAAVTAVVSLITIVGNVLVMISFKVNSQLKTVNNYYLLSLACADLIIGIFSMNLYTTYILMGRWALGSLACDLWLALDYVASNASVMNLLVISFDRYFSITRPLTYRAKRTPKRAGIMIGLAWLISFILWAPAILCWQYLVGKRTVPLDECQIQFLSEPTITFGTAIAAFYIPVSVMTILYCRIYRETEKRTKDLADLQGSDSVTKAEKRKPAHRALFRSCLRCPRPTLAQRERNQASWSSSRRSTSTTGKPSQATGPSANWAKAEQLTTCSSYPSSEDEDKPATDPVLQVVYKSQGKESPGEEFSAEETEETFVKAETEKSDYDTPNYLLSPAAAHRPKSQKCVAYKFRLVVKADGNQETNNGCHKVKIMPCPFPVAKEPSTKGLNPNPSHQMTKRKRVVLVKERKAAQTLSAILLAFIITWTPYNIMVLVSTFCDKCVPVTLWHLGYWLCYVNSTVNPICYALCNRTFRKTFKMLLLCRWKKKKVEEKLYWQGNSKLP
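Test system: CHO-K1 hM5 cells / Doses: single-point, 3 µM nominal / Times: Post-acetylcholine fluorescence recording 140 s / Technique: Fluo-8 calcium fluorescence / Measure: Max/basal fluorescence ratio as % of EC20–EC100 ACh window / Benchmarks: low control EC20 acetylcholine (0%), high control EC100 acetylcholine (100%) / Replicates: one well per compound, no replicates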
M5 ag: human M5 muscarinic receptor agonists, primary screen, CHO-K1 cells, Fluo-8 calcium fluorescence. Muscarinic acetylcholine receptor M5 (Homo sapiens), P08912. CHO-K1 hM5 cells; 0% DMSO wells, 100% maximal acetylcholine response. activation, % at 3 µM. 360,000 tested, 0.19% active;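 active means activation above the run's mean over test compounds plus 3 SD, cut at about 23% in these data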;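 further: signal is peak over basal fluorescence ratio across the kinetic read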
CHRM5 antagonist: human M5 muscarinic receptor antagonists, primary screen, CHO cells, Fluo-8 calcium fluorescence; inhibition, % at 3 µM; 360,000 tested, 0.59% active; CHO-hM5 cells, ACh EC80; AID 624040, 2012;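 active means inhibition above a per-plate cutoff, the mean of that plate's test compounds plus 3 SD, cut at about 27% in these data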
CHRM1 agonist: human M1 muscarinic receptor agonists, primary screen, Fluo-8 calcium fluorescence, CHO-K1 cells, HTS. Muscarinic acetylcholine receptor M1 (Homo sapiens), P11229. CHO-K1 hM1, agonist mode; 0% DMSO, 100% acetylcholine EC100. activation, % at 3 µM. 360,000 tested, 0.33% active. AID 588814, 2011;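 active means activation above the run's mean compound activation plus 3 SD, cut at about 16% in these data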;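 further: peak over basal fluorescence ratio within a 140 s kinetic read after compound addition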
A number is an active result; – = inactive; · = no result shown. This is a sample that favours compounds with a hit; in the whole collection about 2% have one here.

SMILES | M1 PAM | M1 antag | M5 PAM | M5 ag | CHRM5 antagonist | CHRM1 agonist
Cc1ccc(C2=NNC(C(O)C(O)C(O)CO)S2)cc1 (centres undefined) | – | – | 29.7 | – | – | –
CCCCCCCCCn1c2c(c(=N)c3c1CCC3)CCC2 | – | 31.2 | – | – | 39.9 | –
CCC(=O)N1CCc2cc(S(=O)(=O)N(CC)c3cccc(C)c3)ccc21 | – | – | – | – | – | –
CCN(CC1CCCN(CCc2cccc(OC)c2)C1)C(=O)c1ccc(COC)o1 (centres undefined) | – | – | – | – | – | –
CCOc1ccc(Cl)cc1-c1cc(C(=O)NCCOC)[nH]n1 | – | – | – | – | – | –
CC1(C(=O)NS(=O)(=O)c2ccc(F)cc2F)CCN1C(=O)c1ccc(C2CCCCC2)cc1 (centres undefined) | – | – | – | – | – | –
C[C@@H]1CN([C@H](C)CO)C(=O)CCCn2nncc2CO[C@@H]1CN(C)S(=O)(=O)c1ccccc1C#N | 27.0 | – | – | – | – | –
Clc1ccc(-c2noc(CN3CCCC3)n2)cc1 | – | – | – | – | – | –
CC(C)(C)c1ccc(-n2ncc3c2CCCC3NC(=O)C2(C(N)=O)CC2)cc1 (centres undefined) | – | – | – | – | 28 | –
Cc1cn([C@H]2C[C@H](O)[C@@H](/C=C/C(=O)NCCN3CCOCC3)O2)c(=O)[nH]c1=O | – | – | – | – | – | –
Cn1cnc(S(=O)(=O)N2CCCC(c3cc(C(=O)Nc4ccc(F)c(Cl)c4)no3)C2)c1 (centres undefined) | – | – | – | – | – | –
NC(COCc1ccccc1)c1csc(NC(=O)Nc2cccc(C(F)(F)F)c2)n1 (centres undefined) | – | – | – | – | – | –
O=C(/C=C/c1ccc(Cl)c([N+](=O)[O-])c1)Nc1cccc(NC(=O)c2ccco2)c1 | – | 34 | – | – | – | –
Cc1c(C(=O)N2CCN(c3ccccc3)CC2)sc2ncnc(N3CCN(c4ccccn4)CC3)c12 | – | – | – | – | – | –
CCC(C)(C)C(=O)Nc1ncc(S(=O)(=O)c2ccc([N+](=O)[O-])cc2)s1 | – | – | – | – | – | –
Cc1ccc(-c2nc3cccnc3o2)cc1NC(=O)COc1ccc(C(C)(C)C)cc1 | – | – | – | – | 27.3 | –
Cc1noc(C)c1NC(=O)N(C)C[C@H]1OCCCC[C@@H](C)Oc2ccc(NC(=O)Nc3ccc(F)cc3)cc2C(=O)N([C@@H](C)CO)C[C@H]1C | – | – | – | – | – | –
Cc1ccc(N/C(N)=N/c2nc(C)cc(N3CCCCC3)n2)c(C)c1 | – | 34 | – | – | – | –
COc1cc(C(=S)N2CCCCC2)ccc1OCC(=O)N1CCCC1 | – | – | – | – | – | –
Cc1ccc(S(=O)(=O)N2CCN(c3cc4c(cc3[N+](=O)[O-])n(C)c(=O)n4C)CC2)cc1 | – | 52.1 | – | – | – | –
CCN(c1cccc(C(F)(F)F)c1)S(=O)(=O)c1ccc2c(c1)CCN2C(=O)C1CC1 | – | 33 | – | – | – | –
CCCC(=O)N1CCC(Cc2ccccc2)CC1 | – | – | – | – | – | –
COc1ccc(C(CNc2nc(-c3cccnc3)nc3ccccc23)N(C)C)cc1 (centres undefined) | – | 33.3 | – | – | – | –
CC1CCCN(CCC(=O)Nc2ccc3c(c2)CCC3)C1 (centres undefined) | – | 32.6 | – | – | – | –
O=c1[nH][nH]c2c1[C@H](c1ccc(F)cc1)O[C@H](CCC(F)(F)F)C2 | · | · | – | – | – | ·
SMILES | M1 PAM | M1 antag | M5 PAM | M5 ag | CHRM5 antagonist | CHRM1 agonist
O=C(NCCc1ccccc1)c1ccc(NC(=O)c2cccnc2)cc1 | – | – | – | – | – | –
N#C/C(=C/c1ccc(Sc2nc3ccccc3[nH]2)o1)c1cccc(Br)c1 | – | – | – | – | – | –
C=CCNc1ncnc2c1ncn2[C@H]1CN(Cc2ccc(-c3ccccc3)cc2)C[C@@H](CO)O1 | – | – | – | – | – | –
Cc1ccc(CNC(=O)COc2cccc3c2OC(C)(C)C3)cc1 | – | – | – | – | – | –
CCOc1cc2c3c(c1)C(C)=CC(C)(C)N3C(=O)C2=O | – | – | – | 55.5 | – | –
CCN(CC)CCOC(=O)C1c2ccccc2Oc2ccccc21 | – | 98.9 | – | – | 100.4 | –
O=C(COC(=O)c1ccc(F)c(S(=O)(=O)N2CCOCC2)c1)NCCc1ccc(F)cc1 | – | – | – | – | – | –
CCOC(=O)CC(=O)CSc1nnc2sc3ccccc3n12 | – | – | 35 | – | – | –
CC1(C)CCN2CCC(C)(C)c3c(O)ccc1c32 | – | – | – | 95 | 41 | 23
O=C(CN1CCCCC1)NC(=O)NC1CCCCC1 | – | – | – | – | 55 | –
COc1ccccc1-c1ccc(/C=C2/C=C(C)OC2=O)o1 | – | – | – | – | – | –
COc1ccc(NS(=O)(=O)c2c(C)cc(C)cc2C)cc1 | – | – | 26 | – | – | –
CC(C)c1ccc(CNC(=O)C(=O)Nc2nccs2)cc1 | – | – | – | – | – | –
CCOC(=O)C1CCCN(C(=O)Nc2cccc(Cl)c2)C1 (centres undefined) | – | – | – | – | – | 54.8
O=S1(=O)C[C@H](N2CCCC2)[C@@H](COCc2ccccc2)N1 | – | – | – | – | – | –
CCOC(=O)N1CCN(C(=S)Nc2cccc(C)c2)CC1 | – | – | – | – | – | 19.2
CC(=O)Nc1ccc(NC(=O)C(C)OC(=O)/C(C#N)=C/c2ccc(N(C)C)cc2)cc1 (centres undefined) | – | 28 | – | – | 61 | –
c1ncn(C23CC4CC(CC(C4)C2)C3)n1 | – | – | 20.7 | – | – | –
COc1ccc(C2=Nc3ccccc3N(C(=O)c3cc(Cl)cc(Cl)c3)C2C(=O)NCc2ccccc2)cc1 (centres undefined) | · | · | – | – | – | ·
O=C(CCCc1nc2ccccc2s1)NNC(=O)CCN1CCN(Cc2ccccc2)CC1 | – | – | – | – | – | 17
CC1=C(C(=O)N2CCCCCC2)CC(CC(=O)NCC2CCCCC2)C(=O)N1Cc1ccc(F)cc1 (centres undefined) | · | · | – | – | – | ·
